Data reported in ChEMBL document CHEMBL4689842, “EUbOPEN Chemogenomics Library wave 1” (2021).

Tested on: HEK-293T
Experiment: Multiplex assay against HEK293T;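 for Population Tubulin-Different-Phenotype (%): share of the cells with healthy nuclei that show this phenotype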
Type: toxicity, cell-based
Settings: human
Summary of the method: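 Hoechst33342, BioTracker Green Microtubule Cytoskeleton Dye, MitoTracker Red and Annexin V Alexa Fluor 680 were added to live cells at seeding, and imaging on a CQ1 microscope at 37°C and 5% CO2 followed compound addition. Gating by CellPathfinder machine learning separated cells into Hoechst high-intensity objects or normal cells, then normal cells into healthy, pyknosed or fragmented nuclei, then pyknosed cells into mitotic or apoptotic. Per cents of healthy-nucleus cells are reported for the tubulin, mitochondrial-mass and membrane-permeability phenotypes.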

[1] = 12 h, 1 µM, compound concentration 1 uM, replicate 1
[2] = 12 h, 1 µM, compound concentration 1 uM, replicate 2
[3] = 12 h, 10 µM, compound concentration 10 uM, replicate 1
[4] = 12 h, 10 µM, compound concentration 10 uM, replicate 2
[5] = 24 h, 1 µM, compound concentration 1 uM, replicate 1
[6] = 24 h, 1 µM, compound concentration 1 uM, replicate 2
[7] = 24 h, 10 µM, compound concentration 10 uM, replicate 1
[8] = 24 h, 10 µM, compound concentration 10 uM, replicate 2
[9] = 48 h, 1 µM, compound concentration 1 uM, replicate 1
[10] = 48 h, 1 µM, compound concentration 1 uM, replicate 2
[11] = 48 h, 10 µM, compound concentration 10 uM, replicate 1
[12] = 48 h, 10 µM, compound concentration 10 uM, replicate 2

Structure (SMILES): O=C1NCN(c2ccccc2)C12CCN(CCCOc1ccc(F)cc1)CC2 [SPIRAMIDE]
- Population Apoptotic (%) [1]: 41%
- Population Fragmented Nuclei (%) [1]: 15%
- Population Hoechst High Intensity Objects (%) [1]: 12%
- Population Membrane Permeable-Phenotype (%) [1]: 4%
- Population Mitochondria Different-Phenotype (%) [1]: 81%
- Population Mitotic Cells (%) [1]: 58%
- Population Normal (%) [1]: 87%
- Population Pyknosed Nuclei (%) [1]: 45%
- Population Tubulin-Different-Phenotype (%) [1]: 35%
- Total Cell Count [1]: 216
- Population Apoptotic (%) [2]: 11%
- Population Fragmented Nuclei (%) [2]: 10%
- Population Healthy Nuclei (%) [2]: 38%
- Population Hoechst High Intensity Objects (%) [2]: 7%
- Population Membrane Permeable-Phenotype (%) [2]: 12%
- Population Mitochondria Different-Phenotype (%) [2]: 11%
- Population Mitotic Cells (%) [2]: 88%
- Population Normal (%) [2]: 92%
- Population Pyknosed Nuclei (%) [2]: 50%
- Population Tubulin-Different-Phenotype (%) [2]: 20%
- Total Cell Count [2]: 179
- Population Apoptotic (%) [3]: 66%
- Population Fragmented Nuclei (%) [3]: 16%
- Population Healthy Nuclei (%) [3]: 13%
- Population Hoechst High Intensity Objects (%) [3]: 17%
- Population Membrane Permeable-Phenotype (%) [3]: 0%
- Population Mitochondria Different-Phenotype (%) [3]: 95%
- Population Mitotic Cells (%) [3]: 33%
- Population Normal (%) [3]: 82%
- Population Pyknosed Nuclei (%) [3]: 70%
- Population Tubulin-Different-Phenotype (%) [3]: 95%
- Total Cell Count [3]: 210
- Population Apoptotic (%) [4]: 19%
- Population Fragmented Nuclei (%) [4]: 3%
- Population Healthy Nuclei (%) [4]: 34%
- Population Hoechst High Intensity Objects (%) [4]: 2%
- Population Membrane Permeable-Phenotype (%) [4]: 7%
- Population Mitochondria Different-Phenotype (%) [4]: 55%
- Population Mitotic Cells (%) [4]: 80%
- Population Normal (%) [4]: 97%
- Population Pyknosed Nuclei (%) [4]: 62%
- Population Tubulin-Different-Phenotype (%) [4]: 46%
- Total Cell Count [4]: 194
- Population Apoptotic (%) [5]: 50%
- Population Fragmented Nuclei (%) [5]: 13%
- Population Healthy Nuclei (%) [5]: 57%
- Population Hoechst High Intensity Objects (%) [5]: 10%
- Population Membrane Permeable-Phenotype (%) [5]: 0%
- Population Mitochondria Different-Phenotype (%) [5]: 66%
- Population Mitotic Cells (%) [5]: 50%
- Population Normal (%) [5]: 89%
- Population Pyknosed Nuclei (%) [5]: 28%
- Population Tubulin-Different-Phenotype (%) [5]: 34%
- Total Cell Count [5]: 248
- Population Apoptotic (%) [6]: 6%
- Population Fragmented Nuclei (%) [6]: 8%
- Population Healthy Nuclei (%) [6]: 61%
- Population Hoechst High Intensity Objects (%) [6]: 3%
- Population Membrane Permeable-Phenotype (%) [6]: 6%
- Population Mitochondria Different-Phenotype (%) [6]: 17%
- Population Mitotic Cells (%) [6]: 93%
- Population Normal (%) [6]: 96%
- Population Pyknosed Nuclei (%) [6]: 30%
- Population Tubulin-Different-Phenotype (%) [6]: 29%
- Total Cell Count [6]: 207
- Population Apoptotic (%) [7]: 69%
- Population Fragmented Nuclei (%) [7]: 17%
- Population Healthy Nuclei (%) [7]: 19%
- Population Hoechst High Intensity Objects (%) [7]: 17%
- Population Membrane Permeable-Phenotype (%) [7]: 5%
- Population Mitochondria Different-Phenotype (%) [7]: 97%
- Population Mitotic Cells (%) [7]: 30%
- Population Normal (%) [7]: 82%
- Population Pyknosed Nuclei (%) [7]: 62%
- Population Tubulin-Different-Phenotype (%) [7]: 100%
- Total Cell Count [7]: 231
- Population Apoptotic (%) [8]: 21%
- Population Fragmented Nuclei (%) [8]: 3%
- Population Healthy Nuclei (%) [8]: 54%
- Population Hoechst High Intensity Objects (%) [8]: 1%
- Population Membrane Permeable-Phenotype (%) [8]: 2%
- Population Mitochondria Different-Phenotype (%) [8]: 59%
- Population Mitotic Cells (%) [8]: 78%
- Population Normal (%) [8]: 98%
- Population Pyknosed Nuclei (%) [8]: 42%
- Population Tubulin-Different-Phenotype (%) [8]: 59%
- Total Cell Count [8]: 256
- Population Apoptotic (%) [9]: 35%
- Population Fragmented Nuclei (%) [9]: 10%
- Population Healthy Nuclei (%) [9]: 77%
- Population Hoechst High Intensity Objects (%) [9]: 7%
- Population Membrane Permeable-Phenotype (%) [9]: 1%
- Population Mitochondria Different-Phenotype (%) [9]: 26%
- Population Mitotic Cells (%) [9]: 64%
- Population Normal (%) [9]: 92%
- Population Pyknosed Nuclei (%) [9]: 12%
- Population Tubulin-Different-Phenotype (%) [9]: 22%
- Total Cell Count [9]: 484
- Population Apoptotic (%) [10]: 8%
- Population Fragmented Nuclei (%) [10]: 4%
- Population Healthy Nuclei (%) [10]: 82%
- Population Hoechst High Intensity Objects (%) [10]: 2%
- Population Membrane Permeable-Phenotype (%) [10]: 7%
- Population Mitochondria Different-Phenotype (%) [10]: 7%
- Population Mitotic Cells (%) [10]: 91%
- Population Normal (%) [10]: 97%
- Population Pyknosed Nuclei (%) [10]: 13%
- Population Tubulin-Different-Phenotype (%) [10]: 20%
- Total Cell Count [10]: 363
- Population Apoptotic (%) [11]: 59%
- Population Fragmented Nuclei (%) [11]: 17%
- Population Healthy Nuclei (%) [11]: 30%
- Population Hoechst High Intensity Objects (%) [11]: 18%
- Population Membrane Permeable-Phenotype (%) [11]: 0%
- Population Mitochondria Different-Phenotype (%) [11]: 98%
- Population Mitotic Cells (%) [11]: 40%
- Population Normal (%) [11]: 81%
- Population Pyknosed Nuclei (%) [11]: 51%
- Population Tubulin-Different-Phenotype (%) [11]: 89%
- Total Cell Count [11]: 227
- Population Apoptotic (%) [12]: 21%
- Population Fragmented Nuclei (%) [12]: 4%
- Population Healthy Nuclei (%) [12]: 77%
- Population Hoechst High Intensity Objects (%) [12]: 4%
- Population Membrane Permeable-Phenotype (%) [12]: 1%
- Population Mitochondria Different-Phenotype (%) [12]: 29%
- Population Mitotic Cells (%) [12]: 78%
- Population Normal (%) [12]: 95%
- Population Pyknosed Nuclei (%) [12]: 17%
- Population Tubulin-Different-Phenotype (%) [12]: 44%
- Total Cell Count [12]: 383
